Assay results from ChEMBL document CHEMBL1156693, “Novel N-(phosphonomethyl) glycine derivatives: Design, characterization and biological activity” (Eur J Med Chem, 2008).
The source made the active and inactive calls. The calls are words filed in the database; no cut-off is given here.

Key:
Mus musculus [1] = assay: Clastogenic effect on C57BL mouse assessed as number of metaphase chromosomal centromere/centromeric fusion in bone marrow cells at 100 mg/kg, ip after 48 hrs; assay type: functional; conditions: route intraperitoneal
Method in brief: (§1)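 Inbred male and female C57Bl mice, groups of 3 males + 3 females, dosed i.p. (0.9% NaCl vehicle/negative control); mitomycin C 3.5 mg/kg positive control. Colchicine 40 mg/kg i.p. 1 h before femoral bone marrow harvest; hypotonic 0.075 M KCl 20 min at 37 °C, methanol-acetic acid fixation, Giemsa stain; ≥50 metaphases per animal scored; group mean ± SE.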

HD-MY-Z = assay: Cytotoxicity against human HD-MY-Z cells after 72 hrs by MTT assay; assay type: functional, cell-based
Method in brief: (§2)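 Cells at 37 °C, 5% CO2; 293T in DMEM, others in RPMI 1640, both with 2 mM L-glutamine and 10% FCS. Seeded 10⁴ cells/well, 24 h preincubation, then compounds 0.195–200 µM (DMSO ≤1% final) for 72 h continuous. MTT added, 4 h, formazan dissolved in 5% formic acid-acidified DMSO, absorbance read; IC50 = concentration giving 50% survival decrease.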

Mus musculus [2] = assay: Clastogenic effect on C57BL mouse assessed as number of metaphase chromosomal fragments in bone marrow cells at 10 mg/kg, ip after 48 hrs; assay type: functional; conditions: route intraperitoneal; method in brief: as §1
Mus musculus [3] = assay: Clastogenic effect on C57BL mouse assessed as number of metaphase chromosomal centromere/centromeric fusion in bone marrow cells at 10 mg/kg, ip after 48 hrs; assay type: functional; conditions: route intraperitoneal; method in brief: as §1
Mus musculus [4] = assay: Clastogenic effect on C57BL mouse assessed as number of metaphase chromosomal breaks in bone marrow cells at 10 mg/kg, ip after 24 hrs; assay type: functional; conditions: route intraperitoneal; method in brief: as §1
Mus musculus [5] = assay: Clastogenic effect on C57BL mouse assessed as number of metaphase chromosomal fragments in bone marrow cells at 100 mg/kg, ip after 48 hrs; assay type: functional; conditions: route intraperitoneal; method in brief: as §1
[6] = Cytotoxicity against human 293T after 72 hrs by MTT assay; assay type: cell-based; conditions: HEK-293T; method in brief: as §2
Mus musculus [7] = assay: Clastogenic effect on C57BL mouse assessed as number of metaphase chromosomal breaks in bone marrow cells at 10 mg/kg, ip after 48 hrs; assay type: functional; conditions: route intraperitoneal; method in brief: as §1
Mus musculus [8] = assay: Clastogenic effect on C57BL mouse assessed as number of metaphase chromosomal fragments in bone marrow cells at 100 mg/kg, ip after 24 hrs; assay type: functional; conditions: route intraperitoneal; method in brief: as §1
Mus musculus [9] = assay: Clastogenic effect on C57BL mouse assessed as mitotic index in bone marrow cells at 10 mg/kg, ip after 24 hrs; assay type: functional; conditions: route intraperitoneal
Method in brief: (§3)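 C57Bl mice (3 males + 3 females per group) given compound i.p.; saline controls. Colchicine 40 mg/kg i.p. 1 h before bone marrow harvest from femur; hypotonic KCl, fixed, Giemsa-stained slides. Mitotic index = dividing cells counted among 1500 cells per animal; per-animal values averaged as group mean ± SE.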

Mus musculus [10] = assay: Clastogenic effect on C57BL mouse assessed as number of metaphase chromosomal centromere/centromeric fusion in bone marrow cells at 100 mg/kg, ip after 24 hrs; assay type: functional; conditions: route intraperitoneal; method in brief: as §1
Mus musculus [11] = assay: Clastogenic effect on C57BL mouse assessed as bone marrow cells with abberation at 100 mg/kg, ip after 48 hrs; assay type: functional; conditions: route intraperitoneal; method in brief: as §1
Mus musculus [12] = assay: Clastogenic effect on C57BL mouse assessed as number of metaphase chromosomal breaks in bone marrow cells at 100 mg/kg, ip after 24 hrs; assay type: functional; conditions: route intraperitoneal; method in brief: as §1
Mus musculus [13] = assay: Clastogenic effect on C57BL mouse assessed as number of metaphase chromosomal fragments in bone marrow cells at 10 mg/kg, ip after 24 hrs; assay type: functional; conditions: route intraperitoneal; method in brief: as §1
Mus musculus [14] = assay: Clastogenic effect on C57BL mouse assessed as number of metaphase chromosome telomere/telomeric fusion in bone marrow cells at 10 mg/kg, ip after 24 hrs; assay type: functional; conditions: route intraperitoneal; method in brief: as §1
Mus musculus [15] = assay: Clastogenic effect on C57BL mouse assessed as number of metaphase chromosomal breaks in bone marrow cells at 100 mg/kg, ip after 48 hrs; assay type: functional; conditions: route intraperitoneal; method in brief: as §1
DOHH-2 [16] = assay: Induction of apoptosis in human DOHH2 cells assessed as increase in histone-associated oligonucleotide level after 24 hrs by ELISA; assay type: functional, cell-based
Method in brief: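 DOHH-2 cells exposed 24 h to equitoxic compound concentrations versus untreated control; cytosolic fractions of 1 × 10⁴ cells used in sandwich ELISA (anti-histone capture, peroxidase-conjugated anti-DNA detection) for histone-associated DNA fragments, read at 405 nm; means ± SD of three independent experiments.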

LAMA-84 = assay: Cytotoxicity against human LAMA-84 cells after 72 hrs by MTT assay; assay type: functional, cell-based; conditions: LAMA-84, 72 h; method in brief: as §2
Mus musculus [17] = assay: Clastogenic effect on C57BL mouse assessed as number of metaphase chromosomal centromere/centromeric fusion in bone marrow cells at 10 mg/kg, ip after 24 hrs; assay type: functional; conditions: route intraperitoneal; method in brief: as §1
Mus musculus [18] = assay: Clastogenic effect on C57BL mouse assessed as mitotic index in bone marrow cells at 100 mg/kg, ip after 48 hrs; assay type: functional; conditions: route intraperitoneal; method in brief: as §3
Mus musculus [19] = assay: Clastogenic effect on C57BL mouse assessed as bone marrow cells with abberation at 100 mg/kg, ip after 24 hrs; assay type: functional; conditions: route intraperitoneal; method in brief: as §1
Mus musculus [20] = assay: Clastogenic effect on C57BL mouse assessed as number of metaphase chromosome telomere/telomeric fusion in bone marrow cells at 10 mg/kg, ip after 48 hrs; assay type: functional; conditions: route intraperitoneal; method in brief: as §1
Mus musculus [21] = assay: Clastogenic effect on C57BL mouse assessed as mitotic index in bone marrow cells at 100 mg/kg, ip after 24 hrs; assay type: functional; conditions: route intraperitoneal; method in brief: as §3
Mus musculus [22] = assay: Clastogenic effect on C57BL mouse assessed as bone marrow cells with abberation at 10 mg/kg, ip after 24 hrs; assay type: functional; conditions: route intraperitoneal; method in brief: as §1
Mus musculus [23] = assay: Clastogenic effect on C57BL mouse assessed as number of metaphase chromosome telomere/telomeric fusion in bone marrow cells at 100 mg/kg, ip after 48 hrs; assay type: functional; conditions: route intraperitoneal; method in brief: as §1
HL-60 = assay: Cytotoxicity against human HL60 cells after 72 hrs by MTT assay; assay type: functional, cell-based; conditions: HL-60, 72 h; method in brief: as §2
K562 = assay: Cytotoxicity against human K562 cells after 72 hrs by MTT assay; assay type: functional, cell-based; conditions: K562, 72 h; method in brief: as §2
Mus musculus [24] = assay: Clastogenic effect on C57BL mouse assessed as number of metaphase chromosome telomere/telomeric fusion in bone marrow cells at 100 mg/kg, ip after 24 hrs; assay type: functional; conditions: route intraperitoneal; method in brief: as §1
Mus musculus [25] = assay: Clastogenic effect on C57BL mouse assessed as bone marrow cells with abberation at 10 mg/kg, ip after 48 hrs; assay type: functional; conditions: route intraperitoneal; method in brief: as §1
DOHH-2 [26] = assay: Cytotoxicity against human DOHH2 cells after 72 hrs by MTT assay; assay type: functional, cell-based; conditions: DOHH-2, 72 h; method in brief: as §2
Mus musculus [27] = assay: Clastogenic effect on C57BL mouse assessed as mitotic index in bone marrow cells at 10 mg/kg, ip after 48 hrs; assay type: functional; conditions: route intraperitoneal; method in brief: as §3
EJ = assay: Cytotoxicity against human EJ cells after 72 hrs by MTT assay; assay type: functional, cell-based; method in brief: as §2

| Compound | Activity (Mus musculus [1]) | IC50 (HD-MY-Z) | Activity (Mus musculus [2]) | Activity (Mus musculus [3]) | Activity (Mus musculus [4]) | Activity (Mus musculus [5]) | IC50 [6] | Activity (Mus musculus [7]) | Activity (Mus musculus [8]) | Activity (Mus musculus [9]) | Activity (Mus musculus [10]) | Activity (Mus musculus [11]) | Activity (Mus musculus [12]) | Activity (Mus musculus [13]) | Activity (Mus musculus [14]) | Activity (Mus musculus [15]) | IC50 (LAMA-84) | Activity (Mus musculus [17]) | Activity (Mus musculus [18]) | Activity (Mus musculus [19]) | other results |
| --- | --- | --- | --- | --- | --- | --- | --- | --- | --- | --- | --- | --- | --- | --- | --- | --- | --- | --- | --- | --- | --- |
| COP(=O)(CNC1(C(=O)O)CCCCCCCCCCC1)OC | 11 | 67.3 µM | 1 | 12 | 4 | 6 | 159 µM | 2 | 0 | 11.13% | 11 | 10% | 4 | 2 | 0 | 6 | 67.3 µM | 11 | 12.82% | 4.29% | Activity (DOHH-2 [16]): Active; Activity (Mus musculus [20]): 0; Activity (Mus musculus [21]): 11.82%; Activity (Mus musculus [22]): 5.57%; Activity (Mus musculus [23]): 2; IC50 (HL-60): 41.4 µM; IC50 (K562): 47.1 µM; Activity (Mus musculus [24]): 0; Activity (Mus musculus [25]): 5%; IC50 (DOHH-2 [26]): 20.1 µM; Activity (Mus musculus [27]): 8.6%; IC50 (EJ): 111 µM |
| COP(=O)(CNC1(C(=O)O)CCCC1)OC | 8 | > 200 µM | 0 | 13 | 7 | 0 | > 200 µM | 6 | 3 | 10.39% | 10 | 6.4% | 8 | 1 | 0 | 6 | 162 µM | 9 | 8.33% | 7% | Activity (Mus musculus [20]): 1; Activity (Mus musculus [21]): 10.97%; Activity (Mus musculus [22]): 4.85%; Activity (Mus musculus [23]): 2; IC50 (HL-60): 157 µM; IC50 (K562): > 200 µM; Activity (Mus musculus [24]): 0; Activity (Mus musculus [25]): 5.77%; IC50 (DOHH-2 [26]): 145 µM; Activity (Mus musculus [27]): 10.66%; IC50 (EJ): > 200 µM |
